Experiment [1] is described as follows: Inhibition of Saccharomyces cerevisiae alpha-glucosidase pre-incubated for 10 mins at 25 degC before addition of p-nitrophenyl-alpha-D-glucopyranoside substrate by UV absorption based assay. In a few lines:
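Yeast α-glucosidase at 1.0 U/mL in 0.1 M K3PO4 buffer, pH 6.9, mixed with test compound in DMSO. Preincubated 10 min at 25 °C, then started with PNPG (5.0 mM solution in the same buffer). A405 was read at once and again after 5 min at 25 °C. ΔA was compared with a DMSO control to give % inhibition and IC50, as means of three independent experiments.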

A further experiment has as its system HCT-116. Kind of experiment: Cytotoxic activity against human HCT116 cells by MTT method. In kind it is functional, cell-based. In a few lines:
(§1)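 MTT assay on the cancer cell line. IC50 taken as the concentration that cuts absorbance to 50% of control. Values are means of three independent experiments.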
(Tetrazolium dyes change colour on reduction, which living cells bring about.)

Another experiment relates to HeLa. Kind of experiment: Cytotoxic activity against human HeLa cells by MTT method. In kind it is functional, cell-based. Put shortly: as §1
The next experiment has as its system HepG2. The experiment is described as follows: Cytotoxic activity against human HepG2 cells by MTT method. In kind it is functional, cell-based. In a few lines:
as §1

Experiment [2] in a line: Cytotoxic activity against human H460 cells by MTT method. In kind it is functional, cell-based. To be noted: NCI-H460. Put shortly: as §1
Experiment [3] in a line: Cytotoxic activity against human BGC823 cells by MTT method. Type of experiment: functional, cell-based. The note with it: BGC-823. Put shortly: as §1

The structures appear in SMILES notation. Where a name gives a salt, the structure may show the parent alone.

The term IC50 denotes the midpoint of a concentration-inhibition curve. Low readings indicate higher potency, high ones lower potency. On to `CC(=O)O[C@H]1C[C@@H](O)[C@@]2(C)C[C@@]3(O)OC(=O)C(C)=C3C[C@@H]2[C@H]1C`, for which the IC50 was more than 1000 µM in experiment [1]; more than 10 µM in the experiment with HCT-116; more than 10 µM in the experiment with HeLa; more than 10 µM in the experiment with HepG2; more than 10 µM in experiment [2]; more than 10 µM in experiment [3].

In the case of `CC1=C2C[C@@H]3[C@@H](C)[C@@H](O)C[C@@H](O)[C@@]3(C)C[C@@]2(O)OC1=O`, the 50% inhibitory concentration (IC50) is more than 1000 µM in experiment [1]; more than 10 µM in the experiment on HCT-116; more than 10 µM with HeLa; more than 10 µM in the experiment on HepG2; more than 10 µM in experiment [2]; more than 10 µM in experiment [3].

For the molecule `CC(=O)O[C@@H]1C(=O)C=C(C)[C@]2(O)CC3=C(C)C(=O)O[C@@]3(O)C[C@@]12C`, the IC50 in experiment [1] is 300 µM; in the experiment on HCT-116 it was more than 10 µM; in the experiment with HeLa, more than 10 µM; in the experiment with HepG2, more than 10 µM; in experiment [2], more than 10 µM; in experiment [3], more than 10 µM.

In experiment [1], `C[C@H]1O[C@H](O[C@H]2[C@H](O)[C@@H](O)[C@@H](O[C@H]3[C@H](O)[C@@H](O)C(O)O[C@@H]3CO)O[C@@H]2CO)[C@H](O)[C@@H](O)[C@@H]1N[C@H]1C=C(CO)[C@@H](O)[C@H](O)[C@H]1O` (stereo not given in full) [ACARBOSE] had an IC50 of 169 µM.

Regarding `COc1cccc2c1C(=O)c1c(O)c3c(c(O)c1C2=O)C[C@@](O)(C(=O)CO)C[C@@H]3O[C@H]1C[C@H](N)[C@H](O)[C@H](C)O1` [DOXORUBICIN HYDROCHLORIDE], the IC50 in the experiment with HeLa was 0.72 µM; in the experiment on HepG2, 0.24 µM; in experiment [2], 0.24 µM; in experiment [3], 0.76 µM.

On to `CC(C)C1=CC2=C(C(=O)C1=O)[C@]13CO[C@H]2C[C@H]1C(C)(C)C[C@H](O)C3`, for which the IC50 in experiment [1] is more than 1000 µM; in the experiment with HCT-116 it was 7.3 µM; in the experiment on HeLa, more than 10 µM; in the experiment on HepG2, more than 10 µM; in experiment [2], more than 10 µM; in experiment [3] it was more than 10 µM.

On to `CC(=O)O[C@@H]1C(=O)C=C(C)[C@@H]2CC3=C(C)C(=O)O[C@@]3(O)C[C@@]12C`, for which the IC50 in experiment [1] is more than 1000 µM; with HCT-116, more than 10 µM; in the experiment with HeLa, more than 10 µM; with HepG2, more than 10 µM; in experiment [2], more than 10 µM; in experiment [3], more than 10 µM.

Take `CC(C)C1=C[C@@]23Oc4c(C(C)C)cc5c(c4O[C@]2(C(=O)C1=O)C12COC3C[C@H]1C(C)(C)C[C@H](O)C2)C12COC5C[C@H]1C(C)(C)C[C@H](O)C2` (stereo not given in full): the IC50 was more than 1000 µM in experiment [1]; more than 10 µM with HCT-116; more than 10 µM with HeLa; more than 10 µM in the experiment with HepG2; more than 10 µM in experiment [2]; more than 10 µM in experiment [3].

Regarding `CC(C)c1cc2c(c(O)c1O)[C@]13CO[C@H]2C[C@H]1C(C)(C)C[C@H](O)C3`, the IC50 in experiment [1] was more than 1000 µM; with HCT-116 it was more than 10 µM; in the experiment on HeLa, more than 10 µM; in the experiment with HepG2 it was more than 10 µM; in experiment [2], more than 10 µM; in experiment [3] it was more than 10 µM.

Regarding `CC1=CC(=O)[C@@H](O)[C@]2(C)C[C@]3(O)OC(=O)C(C)=C3C[C@@H]12`, the half-inhibitory concentration (IC50) is 568 µM in experiment [1]; more than 10 µM with HCT-116; more than 10 µM in the experiment with HeLa; more than 10 µM in the experiment on HepG2; more than 10 µM in experiment [2]; more than 10 µM in experiment [3].

Regarding `CC(=O)O[C@@H]1C[C@H](O)[C@H](C)[C@H]2CC3=C(C)C(=O)O[C@]3(O)C[C@@]21C`, the IC50 in experiment [1] is more than 1000 µM; with HCT-116, more than 10 µM; in the experiment on HeLa, more than 10 µM; with HepG2 it was more than 10 µM; in experiment [2], more than 10 µM; in experiment [3], more than 10 µM.

In the case of `CC(C)C1=C[C@]23Oc4c(C(C)C)cc5c(c4O[C@@]2(C(=O)C1=O)C12COC3C[C@H]1C(C)(C)C[C@H](O)C2)C12COC5C[C@H]1C(C)(C)C[C@H](O)C2` (stereo not given in full), the IC50 was more than 1000 µM in experiment [1]; 6.3 µM with HCT-116; 5.2 µM with HeLa; 5.2 µM with HepG2; 8.5 µM in experiment [2]; 4.8 µM in experiment [3].

(Values after ChEMBL document CHEMBL3580648, “Dimeric Abietane Diterpenoids and Sesquiterpenoid Lactones from Teucrium viscidum” (J Nat Prod, 2015).)
